According to ChEMBL document CHEMBL1154048, “Design, synthesis and pharmacological evaluation of new 1-[3-(4-arylpiperazin-1-yl)-2-hydroxy-propyl]-3,3-diphenylpyrrolidin-2-one derivatives with antiarrhythmic, antihypertensive, and alpha-adrenolytic activity” (Eur J Med Chem, 2009):
Activity calls are given as the source filed them.

Tests used:
Rattus norvegicus [1] = experiment: Hypotensive activity in Wistar rat assessed as reduction in epinephrine-induced blood pressure response at 5 mg/kg; format: functional, organism-based; set-up: dose 5 mg/kg
Procedure, shortened: (§1)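 In anaesthetized rats, pressor responses were evoked by i.v. epinephrine, norepinephrine or methoxamine. Blood pressure was recorded through a heparin-saline-filled cannula in the carotid artery.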

Rattus norvegicus [2] = experiment: Antiarrhythmic activity against adrenaline-induced arrhythmia in iv dosed rat assessed as reduction in bigeminy administered 15 mins before adrenaline challenge; format: functional, organism-based; details: Heart
Procedure, shortened: (§2)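 Rats anaesthetized with thiopental 60 mg/kg ip received the compound i.v. 15 min before an i.v. adrenaline challenge. Rhythm disturbances were recorded for 15 min after adrenaline. Activity was defined as absence of premature beats and inhibition of disturbances versus controls. ED50 values, with confidence limits, were derived by Litchfield–Wilcoxon from three groups of six animals.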

Rattus norvegicus [3] = experiment: Antiarrhythmic activity against adrenaline-induced arrhythmia in iv dosed rat assessed as reduction in ventricular extrasystole administered 15 mins before adrenaline challenge; format: functional, organism-based; details: Heart; procedure, shortened: as §2
Rattus norvegicus [4] = experiment: Hypotensive activity in Wistar rat assessed as reduction in norepinephrine-induced blood pressure response at 5 mg/kg; format: functional, organism-based; set-up: dose 5 mg/kg; procedure, shortened: as §1
Rattus norvegicus [5] = experiment: Antiarrhythmic activity against adrenaline-induced arrhythmia in iv dosed rat assessed as reduction in mortality rate administered 15 mins before adrenaline challenge; format: functional, organism-based; details: Heart; procedure, shortened: as §2
[6] = biological target: T1, Adrenergic receptor alpha-1 (Rattus norvegicus, UniProt P15823+P23944+P43140); experiment: Displacement of [3H]prazosin from alpha1 adrenergic receptor in rat cerebral cortex by liquid scintillation counting; format: tissue-based
T1 sequence (P15823 whole entry): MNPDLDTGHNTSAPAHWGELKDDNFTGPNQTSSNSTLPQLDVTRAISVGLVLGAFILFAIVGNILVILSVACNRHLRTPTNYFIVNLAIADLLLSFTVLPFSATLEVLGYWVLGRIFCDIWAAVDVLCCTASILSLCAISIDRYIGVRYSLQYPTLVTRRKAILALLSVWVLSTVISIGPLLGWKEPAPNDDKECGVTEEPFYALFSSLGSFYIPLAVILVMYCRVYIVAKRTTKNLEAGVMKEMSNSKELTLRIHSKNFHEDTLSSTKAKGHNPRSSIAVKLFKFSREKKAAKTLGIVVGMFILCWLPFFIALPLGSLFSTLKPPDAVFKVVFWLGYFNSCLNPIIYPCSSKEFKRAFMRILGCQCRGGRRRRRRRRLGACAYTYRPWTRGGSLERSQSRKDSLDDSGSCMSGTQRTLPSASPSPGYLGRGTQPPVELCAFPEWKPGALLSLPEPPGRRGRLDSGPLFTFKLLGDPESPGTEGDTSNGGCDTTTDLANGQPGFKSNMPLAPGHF
T1 sequence (P23944 whole entry): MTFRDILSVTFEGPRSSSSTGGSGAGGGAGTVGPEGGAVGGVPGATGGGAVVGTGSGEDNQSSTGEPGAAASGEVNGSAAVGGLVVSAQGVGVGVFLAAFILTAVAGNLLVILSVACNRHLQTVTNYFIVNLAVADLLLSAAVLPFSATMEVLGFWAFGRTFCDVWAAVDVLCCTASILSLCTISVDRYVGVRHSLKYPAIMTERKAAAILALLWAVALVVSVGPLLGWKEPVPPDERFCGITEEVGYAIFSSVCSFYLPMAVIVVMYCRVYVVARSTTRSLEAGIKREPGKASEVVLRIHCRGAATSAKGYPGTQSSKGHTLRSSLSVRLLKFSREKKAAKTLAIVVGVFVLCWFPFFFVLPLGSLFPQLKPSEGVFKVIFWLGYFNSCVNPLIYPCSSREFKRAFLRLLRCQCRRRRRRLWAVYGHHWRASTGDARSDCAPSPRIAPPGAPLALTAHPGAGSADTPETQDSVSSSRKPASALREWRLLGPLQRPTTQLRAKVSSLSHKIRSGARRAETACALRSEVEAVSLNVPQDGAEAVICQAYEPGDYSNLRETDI
T1 sequence (P43140 whole entry): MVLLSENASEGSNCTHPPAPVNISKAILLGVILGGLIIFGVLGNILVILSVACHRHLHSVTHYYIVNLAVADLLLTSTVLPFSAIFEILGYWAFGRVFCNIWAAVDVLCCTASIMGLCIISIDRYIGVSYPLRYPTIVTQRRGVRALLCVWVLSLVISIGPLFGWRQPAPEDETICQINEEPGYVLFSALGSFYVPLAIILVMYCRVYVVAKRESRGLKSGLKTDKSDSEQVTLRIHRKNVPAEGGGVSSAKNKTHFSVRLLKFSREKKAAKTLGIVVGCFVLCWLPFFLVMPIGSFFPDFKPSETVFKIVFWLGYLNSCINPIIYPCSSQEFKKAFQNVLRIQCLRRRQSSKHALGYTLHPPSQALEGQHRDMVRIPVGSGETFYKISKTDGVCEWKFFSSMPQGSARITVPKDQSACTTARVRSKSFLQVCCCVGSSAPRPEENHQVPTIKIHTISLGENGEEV
Procedure, shortened: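 Rat cerebral cortex was homogenized in ice-cold 50 mM Tris–HCl pH 7.6, centrifuged 20 000 × g for 20 min at 0–4 °C, and washed once more. Membranes were incubated with [3H]prazosin 0.2 nM and seven to eight compound concentrations (10^-11–10^-4 M), with phentolamine defining nonspecific binding. Bound ligand was filtered on glass fiber and counted by liquid scintillation. Runs were in duplicate, and Ki was calculated by Cheng–Prusoff.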

Rattus norvegicus [7] = experiment: Antiarrhythmic activity against adrenaline-induced arrhythmia in iv dosed rat assessed as reduction in supraventricular extrasystole administered 15 mins before adrenaline challenge; format: functional, organism-based; details: Heart; procedure, shortened: as §2
Rattus norvegicus [8] = experiment: Antiarrhythmic activity against adrenaline-induced arrhythmia in iv dosed rat assessed as inhibition of cardiac rhythm disturbance administered 15 mins before adrenaline challenge; format: functional; details: Heart; procedure, shortened: as §2
Rattus norvegicus [9] = experiment: Hypotensive activity in Wistar rat assessed as reduction in methoxamine-induced pressure response at 5 mg/kg; format: functional, organism-based; set-up: dose 5 mg/kg; procedure, shortened: as §1
Rattus norvegicus [10] = experiment: Antiarrhythmic activity against adrenaline-induced arrhythmia in rat assessed as reduction in bigeminy at 5 mg/kg, iv administered 15 mins before adrenaline challenge; format: functional, organism-based; set-up: dose 5 mg/kg; details: Heart
Procedure, shortened: (§3)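 Rats anaesthetized with thiopental 60 mg/kg ip were dosed i.v. 15 min before an i.v. adrenaline challenge. Cardiac rhythm disturbances (bradycardia, extrasystoles, bigeminy, blocks) were recorded for 15 min after adrenaline and compared with controls.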

Rattus norvegicus [11] = experiment: Antiarrhythmic activity against adrenaline-induced arrhythmia in rat assessed as reduction in reflex bradycardia at 5 mg/kg, iv administered 15 mins before adrenaline challenge; format: functional, organism-based; set-up: dose 5 mg/kg; details: Heart; procedure, shortened: as §3
Rattus norvegicus [12] = experiment: Antiarrhythmic activity against adrenaline-induced arrhythmia in rat assessed as reduction in ventricular extrasystole at 5 mg/kg, iv administered 15 mins before adrenaline challenge; format: functional, organism-based; set-up: dose 5 mg/kg; details: Heart; procedure, shortened: as §3
Rattus norvegicus [13] = experiment: Antiarrhythmic activity against adrenaline-induced arrhythmia in rat assessed as reduction in cardiac block at 5 mg/kg, iv administered 15 mins before adrenaline challenge; format: functional, organism-based; set-up: dose 5 mg/kg; details: Heart; procedure, shortened: as §3
Rattus norvegicus [14] = experiment: Antiarrhythmic activity against adrenaline-induced arrhythmia in rat assessed as reduction in supraventricular extrasystole at 5 mg/kg, iv administered 15 mins before adrenaline challenge; format: functional, organism-based; set-up: dose 5 mg/kg; details: Heart; procedure, shortened: as §3
Rattus norvegicus [15] = organism: Rattus norvegicus; experiment: Hypotensive activity in Wistar rat assessed as reduction in epinephrine-induced systolic blood pressure response; format: functional, organism-based; details: Artery; procedure, shortened: as §1
Rattus norvegicus [16] = organism: Rattus norvegicus; experiment: Hypotensive activity in Wistar rat assessed as reduction in methoxamine-induced systolic blood pressure response; format: functional, organism-based; details: Artery; procedure, shortened: as §1
Rattus norvegicus [17] = organism: Rattus norvegicus; experiment: Hypotensive activity in Wistar rat assessed as reduction in norepinephrine-induced systolic blood pressure response; format: functional, organism-based; details: Artery; procedure, shortened: as §1
Rattus norvegicus [18] = experiment: Hypotensive activity in normotensive Wistar rat assessed as systolic blood pressure at 5 mg/kg, iv after 60 mins (Rvb=138 +/- 0.9 mmHg); format: functional, Artery

Row | SMILES | Activity (Rattus norvegicus [1]) | Activity (Rattus norvegicus [2]) | Activity (Rattus norvegicus [3]) | Activity (Rattus norvegicus [4]) | Activity (Rattus norvegicus [5]) | pKi [6] | Activity (Rattus norvegicus [7]) | ED50 (Rattus norvegicus [8]) [mg/kg] | Activity (Rattus norvegicus [9]) | Activity (Rattus norvegicus [10]) | Activity (Rattus norvegicus [11]) | Activity (Rattus norvegicus [12]) | Activity (Rattus norvegicus [13]) | Activity (Rattus norvegicus [14]) | Activity (Rattus norvegicus [15]) | Activity (Rattus norvegicus [16]) | Activity (Rattus norvegicus [17]) | Activity (Rattus norvegicus [18]) [mmHg]
1 | Cl.Cl.O=C1N(CC(O)CN2CCN(c3ccccc3)CC2)CCC1(c1ccccc1)c1ccccc1 (centres undefined) | Active | Active | Active | Active | Active | 6.74 | Active | 1.9 | Active |  |  |  |  |  |  |  |  | 
2 | CCOc1ccccc1N1CCN(CC(O)CN2CCC(c3ccccc3)(c3ccccc3)C2=O)CC1.Cl.Cl (centres undefined) | Active |  |  | Active | Active | 7.28 |  | 1.1 | Active | Active | Active | Active | Active | Active |  |  |  | 
3 | COc1ccc(N2CCN(CC(O)CN3CCC(c4ccccc4)(c4ccccc4)C3=O)CC2)cc1.Cl.Cl (centres undefined) |  |  |  |  |  | 5.36 |  |  |  |  |  |  |  |  | inactive | inactive | inactive | 
4 | Cc1ccccc1N1CCN(CC(O)CN2CCC(c3ccccc3)(c3ccccc3)C2=O)CC1.Cl.Cl (centres undefined) | Active |  |  | Active | Active | 6.69 |  | 1.4 | Active | Active | Active | Active | Active | Active |  |  |  | 
5 | COc1ccccc1N1CCN(CC(O)CN2CCC(c3ccccc3)(c3ccccc3)C2=O)CC1.Cl.Cl (centres undefined) | Active | Active | Active | Active | Active | 6.8 | Active | 2.05 | Active |  |  |  |  |  |  |  |  | 
6 | Cl.Cl.O=C1N(CC(O)CN2CCN(c3ccccc3C(F)(F)F)CC2)CCC1(c1ccccc1)c1ccccc1 (centres undefined) |  | Active | Active |  | Active | 5.89 | Active | 3.9 |  |  |  |  |  |  | inactive | inactive | inactive | 111
